Measured values taken from the RNAGym collection of RNA variant scans (doi:10.1126/science.aae0568).
Variants at the floor of the assay were thinned out.

B1: tRNA (parent)
chain: GUUCCGUUGGCGUAAUGGUAACGCGUCUCCCUCCUAAGGAGAAGACUGCGGGUUCGAGUCCCGUACGGAACG

Variants of: B1
Assay: yeast fitness relative to wild type (ratio to wild type); higher = fitter; tRNA-Arg(CCU), competitive growth, 37 C, YPD
Procedure, shortened: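 A pool of Saccharomyces cerevisiae strains, each with a tRNA-Arg(CCU) gene variant at the native genomic locus, was competed in YPD at 37°C for 24 hours across six parallel replicates. The variants had been chemically synthesised at a 3% per-site mutation rate over 69 sites, and gene amplicons before and after competition were read by 100-nucleotide paired-end sequencing. Darwinian fitness relative to wild type rested on changes in genotype frequencies. Genotypes required ≥ 100 starting reads, and estimates < 0.5 were set to 0.5.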

Going from GUUCCGUUGGAGUAAUGGUUAUGCGUCUCCCUCCUAAGGAGAAGACUGCGGGUUCGAGUCCCGUACGGAACG [C11A A20U C22U] to GAUCCGUUGGCGUAAUGGUAACGCGUCUCCCUCCUAAGGAGAAGACUGCGGGUUCGAGUCUCGUACGGACCG [U2A C61U A70C], the yeast fitness rises from 0.552 to 0.585.

First: GUUUCGUUGGCGUAAUGGUAACGCGACUCCCUCCUAAGGAGAAGCCUGCGGGUUCGAGUCCCGUACGGAACG [C4U U26A A45C]
Second: GUUCCGUUAGCGUAAUGGUAACGCGUCUCCCUCGUAACGAGAAGACUGCGGGUUCGAGUCCCGUACGGAACG [G9A C34G G38C]
The yeast fitness of the first is higher: 0.53 for the first, at most 0.5 for the second.

First: GUUCCGUUGGCGUAAUCGAAACGCGUCUCCCUCCUAAGGAGAAGACUGGGGGUUCGAGUCCCGUACGGGACG [G17C U19A C49G A69G]
Second: GUUCCGUUGGCAUAAUGGUAACGCGUCUCCCUCCUAACGAGAAGACUGUGGGUUCGAGUCCUGUACGGUACG [G12A G38C C49U C62U A69U]
The yeast fitness of the first is lower: at most 0.5 for the first, 0.973 for the second.

GCUCCGUUGGCGUAACGGUAAAGCGUCUACCUCCUAAGGAGAAGACUGCGCGUUCGAGUCCCGUACGGAACG [U2C U16C C22A C29A G51C] and GUACCGUUGGCGUAAUGGUAAGGUGUCUCCCUACUAAGGAGAAGACUGCGGGUUCGAAUCCCGUACGGAACG [U3A C22G C24U C33A G58A] cannot be ordered by yeast fitness: at most 0.5 for the first, at most 0.5 for the second.

First: GUUCCGUUGGCGUAGUGGUAACGCGUCUCGCUCCUAAGGAGAAGACUGCGGGUUCGAGUCCCAUACGGAACG [A15G C30G G63A]
Second: GUUCCGUUGGCAUAAUGGUAACGCGUAUCGCUCCUAAGGAGAAGACUGCGGGUUCGAGUCCCGUACGGAACG [G12A C27A C30G]
The yeast fitness of the first is lower: at most 0.5 for the first, 0.626 for the second.

GUUCCGUUGGCGUAAUGGUAACGCGUGUCCCUCCUAAGGAGUAGACUACGGGUUCGAGUCCCGUACGGAACG [C27G A42U G48A] and GUUCCGAUGGCGUAAUAGUAACGCGUCUCACUCCUAAGGAGAAGACUGCGGGUUCGAGUCCCGUCCGGAACG [U7A G17A C30A A65C] cannot be ordered by yeast fitness: at most 0.5 for the first, at most 0.5 for the second.

First: GUUCCGUUGGCGUAAUGGUAACGCGUCUCCCUCGUAAGGAGAAGACUGCGGGUUCGAGUGCCGUACGGAACG [C34G C60G]
Second: GUUCCGUUGGCGUAAUGGUAACGCGUCUCCCUCCUAAGGAGAAGACUGCAGGUUCGAGUACCGUACGGAACG [G50A C60A]
The yeast fitness of the first is higher: 0.782 for the first, 0.581 for the second.

GUUCCGUUGGCGUAAUGGUAACGCGUCUCCAUGCUAAGGAGAAGACUGCGCGUUCGAGUGCCGUACGGAACG [C31A C33G G51C C60G] and GUUACGUUGGCGUACUGGUAACGCGUCUCCCUCCUAAGGAGAAGACUGCGGGUUCGAGUCCCGUAUGGAACG [C4A A15C C66U] cannot be ordered by yeast fitness: at most 0.5 for the first, at most 0.5 for the second.

Going from GUUCCGUUGGGGUAAAGGUAACGCGUCUUCCUCCUAAGGAGAAGACUGCGGGUUCGAGUCCCGUACGGAACG [C11G U16A C29U] to GUUCGGUUGGCGUAAUGGUAACGCGUCUCCCUCCUAAGGAGACGACUGCGGGUUCGAGUCCCGUACGGAACG [C5G A43C], the yeast fitness rises from at most 0.5 to 0.744.

Going from GUUCCGUUGGCGUAAUGGUAAUGCGUCUCCCCCCUAAGGAGAAGACUGCGGGUUCGAGUCCCGUACGGAACG [C22U U32C] to GUUGCGUUGGCGUAAUGGUAACGCGUCUACCUCCUAAGGAGAAGAAUGCGGGUUCGAAUCCCGUACGGAACG [C4G C29A C46A G58A], the yeast fitness falls from 0.902 to 0.525.

Compared with GGUCCGUUGGCAUGAUGGUAACGCGUCUCCCUCCUAAGGAGAAGACUGCGGGUUCGAGUCCCGUACGGAACG [U2G G12A A14G], GUUCCGUUGGCCUAAUGGUAACGCGUCUCCCUCCUAAGGAGAAGCCUGCGGGUUCGAGUCACGUACGGAACG [G12C A45C C61A] is higher in yeast fitness: 0.561 for the first, 0.686 for the second.

First: GUUCCGUUGGCGUAAUGGUAACGCGUCUCACUCCUAAGGAGAAGACUGCGGGUUCGAGUCCUGUACGGAACG [C30A C62U]
Second: GUUCCGUUGGCGUAAUGGUAACGCGUCUCCCUCCUAAGGAGAAGACUGCGGCUUCAAGUCCCGUACGGAACG [G52C G56A]
The yeast fitness of the first is higher: 0.886 for the first, 0.689 for the second.

Compared with GUUCCGUUGGCGUAAUGGUAACGCGUCUCCCUCCUAAGGAGAAGACUAAGGGUUCGAGUCCCGUACUGAACG [G48A C49A G67U], GUUCCGUUGGCGUAUUGGUACCGCGUCUCCCUCCUAAGGAGAAGACUGCGGGCUCCAGUCCCGUGCGGAACG [A15U A21C U53C G56C A65G] is higher in yeast fitness: 0.572 for the first, 0.77 for the second.

First: GUUCUGUUGGCGUAAUGGUAACGCGUCUCCCUCCUUAGGAGAAGACUGCGGGUUCGAGUUCCGUACGGAACG [C5U A36U C60U]
Second: GUUCCGUUGGCGUAAUGGUAACGCGUCUCCCUCCUAAGGUGAAGUCUGCGGGUUCGAGUCCCGUACGGAACG [A40U A45U]
The yeast fitness of the first is lower: 0.81 for the first, 0.941 for the second.

Going from GUUCCGUUGGCGUAACCGUAACGCGUCUCCCUCCUAACGAGAAGAUUGCGGGUUCGACUCCCGUACGGAACG [U16C G17C G38C C46U G58C] to GUUCCGUUGGCGUAGUGAUAACGCGUCUCCCUCCUAAGGAGAAGACUGCGGGUACGAGUCCCGUACGGAACG [A15G G18A U54A], the yeast fitness falls from 0.64 to at most 0.5.

GUUCCGUUGGGGUAAUGGUAACGAGUCUCCCUCCUAAGGAGAAGACUCCGGGUGUGAGUCCCGUAUGGAACG [C11G C24A G48C U54G C55U C66U] and GUUCCGUCGGCGUAAUGGUAACGCGUAUCCCUCCUAAGGAGAAGACUGCGGAUUCGAGUCCGGUACGGGACG [U8C C27A G52A C62G A69G] cannot be ordered by yeast fitness: at most 0.5 for the first, at most 0.5 for the second.

GUUCCGUUGGCGUAAUGGUAACGCGUAUCCCUCCUAAGAAGAAGACUGCGGGUUCGGGUCCCGUACGGAACG [C27A G39A A57G] and GUUUCGUUGGCGUAAUGGUAACGCGUCUCCCUCCUAAGGAGAAGACUGCCCGUUCAAGUCCCGUACGGAACG [C4U G50C G51C G56A] cannot be ordered by yeast fitness: at most 0.5 for the first, at most 0.5 for the second.

Going from GUUCCAUUGGCGUGAUGGUAAGGCGUCUCCCUCCGAAGGCGAAGACUGCGGGUUCGAGUCCCGUACGGAGCG [G6A A14G C22G U35G A40C A70G] to GUUCCGUUGGCGUAAUGGUAACACAUCUCCUUCCUAAGGAGAAGACUGCGGGUUCGAGUCCCGUACGGAACG [G23A G25A C31U], the yeast fitness rises from at most 0.5 to 0.652.

GUUCCGUUGGCGUAGUGGUAACGCGUCUCCCUCCUAAGGAGCAGACUGCGGCUUCGAGUCCCGUACGGAACG [A15G A42C G52C] and GUUGCGUUGGGGUAAUGGCAACCCGUCGCCCUCCUAAGGAGAAGACUGCGGGUUCGAGUCGCGUACGGAACG [C4G C11G U19C G23C U28G C61G] cannot be ordered by yeast fitness: at most 0.5 for the first, at most 0.5 for the second.
